Assay results: ChEMBL document CHEMBL3877241 (J Med Chem, 2016)

Columns and labels:
[1] = target: High affinity nerve growth factor receptor (Homo sapiens, UniProt P04629); assay: Inhibition of human NTRK1 (G475 to G790 residues) expressed in mammalian expression system assessed as residual activity at 100 nM by KINOMEScan assay relative to control
Summary of the method: (§1)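 DiscoveRx competition-binding panel of 97 kinases, measuring binding to the kinase ATP site rather than catalytic turnover. The test compound was run at a single 100 nM concentration. Results are given as % of control binding.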

[2] = target: Tyrosine-protein kinase JAK3 (Homo sapiens, UniProt P52333); assay: Inhibition of human JAK3 JH1 catalytic domain (I781 to S1124 residues) expressed in mammalian expression system by KINOMEScan assay
[3] = Antiproliferative activity against human HCT116 cells after 72 hrs by MTT assay; assay type: functional, cell-based; conditions: HCT-116, 72 h
Summary of the method: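 MTT viability after 72 h exposure. Cells seeded at 2500/well and left 24 h before compound addition; DMSO at 0.5% v/v final. MTT added in FBS-free medium for 3 h at 37 °C, formazan dissolved in DMSO, absorbance read at 570 nm. IC50 from a sigmoidal fit of % viability vs log concentration; triplicates on separate occasions using two different stock solutions.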

[4] = target: Mast/stem cell growth factor receptor Kit (Homo sapiens, UniProt P10721); assay: Inhibition of human KIT (I571 to D952 residues) expressed in bacterial expression system assessed as residual activity at 100 nM by KINOMEScan assay relative to control
Summary of the method: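 Done by DiscoveRx as an ATP-site binding panel covering 97 kinases across the kinome. It measures binding rather than inhibition of phosphate transfer. The compound was tested at 100 nM, and the result is expressed as percent of control binding.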

[5] = target: Mitogen-activated protein kinase 10 (Homo sapiens, UniProt P53779); assay: Inhibition of human MAPK10 (V28 to Q422 residues) expressed in mammalian expression system assessed as residual activity at 100 nM by KINOMEScan assay relative to control; summary of the method: as §1
[6] = target: T1, Non-receptor tyrosine-protein kinase TYK2 (Homo sapiens, UniProt P29597); assay: Inhibition of human TYK2 (V877 to C1187 residues) expressed in mammalian expression system assessed as residual activity at 100 nM by KINOMEScan assay relative to control; summary of the method: as §1
MOLM-14 = assay: Induction of apoptosis in human MOLM14 cells assessed as necrotic cells at 0.75 uM after 48 hrs by Annexin-V FITC/propidium iodide staining based flow cytometry (reference value: 0.1%); assay type: functional
Summary of the method: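 MOLM-14 cells treated 48 h at the stated concentrations; doxorubicin as positive control. Stained with Annexin V-FITC and propidium iodide and analysed by flow cytometry (at least 10,000 events). Gated quadrants: Annexin V−/PI− viable, Annexin V+/PI− early apoptotic, Annexin V+/PI+ late apoptotic.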

[7] = target: Histone deacetylase 7 (Homo sapiens) (UniProt Q8WUI4); assay: Inhibition of human recombinant N-terminal GST-tagged HDAC7 (518 to 991 residues) expressed in insect cells at 10 uM preincubated with enzyme followed by […] addition measured after 2 hrs by fluorescence assay relative to control
Summary of the method: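 HDAC enzyme in Tris-HCl pH 8.0 buffer with NaCl, KCl and MgCl2 was pre-incubated with compound from DMSO. Substrate was then added and the reaction ran 2 h at 30 °C. It was stopped with developer containing trichostatin A, and fluorescence (Ex/Em 360/460 nm) was read at plateau. Single test concentration 10 µM.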

[8] = Antiproliferative activity against human KHYG cells after 48 hrs by CellTiter-Glo assay; assay type: functional, cell-based
[9] = target: Mitogen-activated protein kinase 8 (Homo sapiens, UniProt P45983); assay: Inhibition of full length human MAPK8 (M1 to Q384 residues) expressed in mammalian expression system by KINOMEScan assay
[10] = target: Tyrosine-protein kinase JAK2 (Homo sapiens, UniProt O60674); assay: Inhibition of JAK2 (unknown origin) preincubated for 20 mins followed by [33P]ATP addition measured after 120 mins by Hotspot assay
[11] = Antiproliferative activity against human OPM2 cells after 48 hrs by CellTiter-Glo assay; assay type: functional, cell-based; conditions: OPM-2, 48 h
Summary of the method: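 OPM2 grown in RPMI 1640 with 10% FBS and penicillin/streptomycin at 37 °C, 5% CO2. Treated at 25,000 cells/well in triplicate for 48 h. Viability read by CellTiter-Glo luminescence. IC50 taken from a sigmoidal fit of % viability vs log concentration.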

[12] = Antiproliferative activity against human NKYS cells after 48 hrs by CellTiter-Glo assay; assay type: functional, cell-based
[13] = Antiproliferative activity against human KG1 cells after 48 hrs by CellTiter-Glo assay; assay type: functional, cell-based; conditions: KG-1, 48 h
Histone deacetylase 1 = Histone deacetylase 1 (Homo sapiens, UniProt Q13547); assay: Inhibition of full length human recombinant C-terminal FLAG/His-tagged HDAC1 (1 to 482 residues) expressed in sf21 cells preincubated with enzyme followed by fluorogenic Arg-His-Lys-Lys(Ac)-AMC substrate addition measured after 2 hrs by fluorescence assay
[14] = target: T1, Non-receptor tyrosine-protein kinase TYK2; assay: Inhibition of TYK2 (unknown origin) at 0.1 uM preincubated for 20 mins followed by [33P]ATP addition measured after 120 mins by Hotspot assay relative to control
Summary of the method: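 Radiometric HotSpot kinase assay. Buffer: 20 mM HEPES pH 7.5, 10 mM MgCl2, 1 mM EGTA, 0.02% Brij35, 0.02 mg/mL BSA, 0.1 mM Na3VO4, 2 mM DTT, 1% DMSO. Compound added about 20 min before ATP/[33P]ATP (10 μM final). Reactions run 120 min at 25 °C, spotted on P81 filters and washed in phosphoric acid. Activity expressed relative to DMSO after background subtraction. Single-concentration panel at 100 nM in duplicate.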

T1 sequence (P29597 whole entry, the tested form may be a part): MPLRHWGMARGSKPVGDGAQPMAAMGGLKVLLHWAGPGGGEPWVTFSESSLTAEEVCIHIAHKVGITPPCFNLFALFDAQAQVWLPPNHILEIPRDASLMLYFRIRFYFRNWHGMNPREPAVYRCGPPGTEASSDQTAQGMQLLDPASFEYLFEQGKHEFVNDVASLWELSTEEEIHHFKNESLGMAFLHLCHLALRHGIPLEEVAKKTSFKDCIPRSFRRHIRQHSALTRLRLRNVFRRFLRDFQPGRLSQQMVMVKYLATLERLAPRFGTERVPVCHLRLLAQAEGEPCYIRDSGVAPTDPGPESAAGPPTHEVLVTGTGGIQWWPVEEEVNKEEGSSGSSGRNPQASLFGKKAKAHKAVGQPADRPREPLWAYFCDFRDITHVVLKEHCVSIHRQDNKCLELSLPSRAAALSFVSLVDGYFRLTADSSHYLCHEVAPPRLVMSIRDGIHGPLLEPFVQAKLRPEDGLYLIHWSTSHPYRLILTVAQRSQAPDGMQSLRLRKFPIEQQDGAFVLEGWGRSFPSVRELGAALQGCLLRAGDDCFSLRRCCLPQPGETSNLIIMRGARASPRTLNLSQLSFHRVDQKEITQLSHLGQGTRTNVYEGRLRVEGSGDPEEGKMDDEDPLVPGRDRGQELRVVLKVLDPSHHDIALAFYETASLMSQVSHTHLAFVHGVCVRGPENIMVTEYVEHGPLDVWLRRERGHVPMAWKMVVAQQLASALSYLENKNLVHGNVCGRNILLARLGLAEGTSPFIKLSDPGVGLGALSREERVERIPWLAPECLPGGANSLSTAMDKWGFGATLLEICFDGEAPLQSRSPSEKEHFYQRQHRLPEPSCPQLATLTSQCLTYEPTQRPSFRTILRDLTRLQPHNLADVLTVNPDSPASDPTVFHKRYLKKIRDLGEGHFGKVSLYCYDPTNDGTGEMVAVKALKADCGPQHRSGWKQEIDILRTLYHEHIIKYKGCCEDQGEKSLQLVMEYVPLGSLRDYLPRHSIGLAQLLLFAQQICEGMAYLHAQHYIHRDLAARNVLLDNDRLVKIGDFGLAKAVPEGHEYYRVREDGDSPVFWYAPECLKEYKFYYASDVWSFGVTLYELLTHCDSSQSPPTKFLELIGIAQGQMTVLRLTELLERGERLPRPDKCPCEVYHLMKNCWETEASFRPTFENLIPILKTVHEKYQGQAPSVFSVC
Sequence of Histone deacetylase 7 (Homo sapiens) (Q8WUI4 whole entry, the tested form may be a part): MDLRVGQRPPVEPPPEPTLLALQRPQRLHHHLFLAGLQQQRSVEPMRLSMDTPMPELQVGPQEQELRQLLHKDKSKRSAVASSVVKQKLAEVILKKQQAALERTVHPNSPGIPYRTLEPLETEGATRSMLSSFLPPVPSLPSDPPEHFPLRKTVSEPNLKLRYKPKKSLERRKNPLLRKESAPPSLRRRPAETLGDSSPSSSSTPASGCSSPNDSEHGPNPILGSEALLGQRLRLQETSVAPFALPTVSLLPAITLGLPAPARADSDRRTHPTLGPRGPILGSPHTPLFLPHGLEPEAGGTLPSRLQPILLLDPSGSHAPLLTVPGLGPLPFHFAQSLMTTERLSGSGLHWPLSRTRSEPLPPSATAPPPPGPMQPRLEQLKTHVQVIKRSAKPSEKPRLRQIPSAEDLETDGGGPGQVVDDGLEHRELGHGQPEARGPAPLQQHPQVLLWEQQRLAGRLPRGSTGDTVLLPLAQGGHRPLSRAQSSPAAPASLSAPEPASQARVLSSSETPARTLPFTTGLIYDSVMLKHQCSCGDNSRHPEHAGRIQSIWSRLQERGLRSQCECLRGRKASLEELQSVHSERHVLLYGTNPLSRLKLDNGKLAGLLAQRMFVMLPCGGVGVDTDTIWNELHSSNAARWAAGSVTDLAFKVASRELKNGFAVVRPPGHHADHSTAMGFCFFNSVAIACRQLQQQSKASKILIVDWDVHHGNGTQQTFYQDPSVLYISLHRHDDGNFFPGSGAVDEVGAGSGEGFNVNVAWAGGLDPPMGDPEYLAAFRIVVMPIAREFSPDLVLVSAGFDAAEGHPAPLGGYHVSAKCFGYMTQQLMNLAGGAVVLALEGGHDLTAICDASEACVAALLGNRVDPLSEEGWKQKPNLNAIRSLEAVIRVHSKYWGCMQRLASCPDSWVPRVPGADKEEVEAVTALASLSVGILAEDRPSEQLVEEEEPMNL
Sequence of Histone deacetylase 1 (Q13547 whole entry, the tested form may be a part): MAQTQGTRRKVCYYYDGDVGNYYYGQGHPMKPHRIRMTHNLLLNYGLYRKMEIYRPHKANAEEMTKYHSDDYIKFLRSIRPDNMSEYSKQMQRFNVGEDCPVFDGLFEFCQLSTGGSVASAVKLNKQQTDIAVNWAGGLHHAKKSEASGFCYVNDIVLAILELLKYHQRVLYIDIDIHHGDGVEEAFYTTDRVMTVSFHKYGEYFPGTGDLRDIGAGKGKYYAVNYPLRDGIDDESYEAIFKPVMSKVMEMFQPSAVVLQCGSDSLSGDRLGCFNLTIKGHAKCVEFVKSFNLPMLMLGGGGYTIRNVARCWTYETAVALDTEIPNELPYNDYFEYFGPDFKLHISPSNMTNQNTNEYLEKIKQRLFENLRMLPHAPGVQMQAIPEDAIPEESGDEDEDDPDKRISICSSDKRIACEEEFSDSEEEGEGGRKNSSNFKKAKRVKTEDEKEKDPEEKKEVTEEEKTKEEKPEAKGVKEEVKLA
Sequence of Mast/stem cell growth factor receptor Kit (P10721 whole entry, the tested form may be a part): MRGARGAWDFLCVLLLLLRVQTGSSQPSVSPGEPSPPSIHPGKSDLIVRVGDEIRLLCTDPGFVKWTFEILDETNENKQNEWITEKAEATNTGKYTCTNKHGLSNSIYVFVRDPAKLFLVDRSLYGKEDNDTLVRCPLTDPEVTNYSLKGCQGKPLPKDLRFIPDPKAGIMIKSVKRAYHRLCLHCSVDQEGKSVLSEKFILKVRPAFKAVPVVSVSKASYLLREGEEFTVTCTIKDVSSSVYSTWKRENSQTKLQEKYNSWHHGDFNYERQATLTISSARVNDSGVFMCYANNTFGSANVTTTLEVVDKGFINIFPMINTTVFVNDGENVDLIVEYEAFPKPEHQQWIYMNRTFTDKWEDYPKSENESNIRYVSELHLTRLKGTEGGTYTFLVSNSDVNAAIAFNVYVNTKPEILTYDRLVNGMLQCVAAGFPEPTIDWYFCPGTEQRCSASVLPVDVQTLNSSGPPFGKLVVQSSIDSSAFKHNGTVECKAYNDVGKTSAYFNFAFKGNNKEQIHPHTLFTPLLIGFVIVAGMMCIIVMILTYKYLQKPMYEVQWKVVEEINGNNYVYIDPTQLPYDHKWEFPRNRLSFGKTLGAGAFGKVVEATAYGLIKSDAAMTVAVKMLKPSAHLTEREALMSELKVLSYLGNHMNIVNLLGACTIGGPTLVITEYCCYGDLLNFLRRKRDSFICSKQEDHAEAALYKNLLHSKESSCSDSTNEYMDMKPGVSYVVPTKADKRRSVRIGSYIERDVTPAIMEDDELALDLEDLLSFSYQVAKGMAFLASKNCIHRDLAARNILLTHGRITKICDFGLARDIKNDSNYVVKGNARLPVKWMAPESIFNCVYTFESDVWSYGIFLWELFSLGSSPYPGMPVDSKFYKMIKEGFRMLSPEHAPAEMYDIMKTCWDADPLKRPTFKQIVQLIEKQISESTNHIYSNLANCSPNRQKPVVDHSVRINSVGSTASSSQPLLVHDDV
Sequence of Mitogen-activated protein kinase 8 (P45983 whole entry, the tested form may be a part): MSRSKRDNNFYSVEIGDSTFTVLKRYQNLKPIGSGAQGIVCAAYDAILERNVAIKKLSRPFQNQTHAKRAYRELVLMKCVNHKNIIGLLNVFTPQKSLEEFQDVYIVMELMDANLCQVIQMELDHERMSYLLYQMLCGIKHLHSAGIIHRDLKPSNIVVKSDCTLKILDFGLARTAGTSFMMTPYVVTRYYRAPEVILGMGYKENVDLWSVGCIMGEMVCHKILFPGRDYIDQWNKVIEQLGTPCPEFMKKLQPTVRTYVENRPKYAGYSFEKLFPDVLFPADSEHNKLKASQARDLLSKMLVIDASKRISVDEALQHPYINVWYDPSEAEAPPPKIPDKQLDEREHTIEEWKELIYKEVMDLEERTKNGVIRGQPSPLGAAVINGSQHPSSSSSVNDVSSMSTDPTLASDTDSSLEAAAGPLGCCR
Sequence of Mitogen-activated protein kinase 10 (P53779 whole entry, the tested form may be a part): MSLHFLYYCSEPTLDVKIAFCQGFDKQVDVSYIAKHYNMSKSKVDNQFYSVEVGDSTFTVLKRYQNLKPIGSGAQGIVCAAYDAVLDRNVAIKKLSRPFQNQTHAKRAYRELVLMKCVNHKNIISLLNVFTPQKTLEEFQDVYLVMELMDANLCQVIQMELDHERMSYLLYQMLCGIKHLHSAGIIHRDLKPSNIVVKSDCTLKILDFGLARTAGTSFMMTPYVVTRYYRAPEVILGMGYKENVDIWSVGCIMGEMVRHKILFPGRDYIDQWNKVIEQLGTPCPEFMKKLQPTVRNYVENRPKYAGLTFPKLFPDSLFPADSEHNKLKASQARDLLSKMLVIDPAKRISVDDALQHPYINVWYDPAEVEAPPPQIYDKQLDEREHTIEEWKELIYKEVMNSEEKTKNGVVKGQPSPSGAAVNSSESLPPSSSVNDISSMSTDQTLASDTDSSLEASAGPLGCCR

O=C(CCCCCCOc1ccc2cc1COC/C=C/COCc1cccc(c1)-c1ccnc(n1)N2)NO
Activity [1]: 13% | IC50 [2]: 0.01 to 1 µM | IC50 [3]: 2.23 µM | Activity [4]: 21% | Activity [5]: 29% | Activity [6]: 4.9% | Activity (MOLM-14): 0% | inhibition [7]: 1.3% | IC50 [8]: 1.09 µM | IC50 [9]: 1 to 10 µM | IC50 [10]: 0.0014 µM | IC50 [11]: 2.05 µM | IC50 [12]: 1.08 µM | IC50 [13]: 1.63 µM | IC50 (Histone deacetylase 1): 0.222 µM | inhibition [14]: 56%
